Source: ChEMBL document CHEMBL1139875, “Discovery of 4-aminobutyric acid derivatives possessing anticonvulsant and antinociceptive activities: a hybrid pharmacophore approach” (2007)
The source made the active and inactive calls. The calls are words filed in the database; no cut-off is given here.

System: Rattus norvegicus
Assay: Anti-cold allodynia effect in Sprague-Dawley rat CCI model assessed as duration of paw withdrawal 100 mg/kg, ip after 2.5 hr
Format: functional
Settings: route intraperitoneal
In short: (§1)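 CCI by sciatic nerve ligation under pentobarbital (65 mg/kg i.p.). Rats tested at baseline and 9 days post-surgery; those with allodynia dosed i.p. 100 mg/kg, vehicle 30% v/v PEG 400 in water. Acetone (100-200 µL) misted on midplantar affected paw; withdrawal duration recorded, three samples averaged, at least 3 min apart; n = 4.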

Row | Structure (SMILES) | Activity [s]
1 | NC(=O)N1c2ccccc2C=Cc2ccccc21 [CARBAMAZEPINE] | 21.8
2 | O=C(O)CCCNC(=O)N/N=C/c1ccccc1O | 12.2
3 | NCC1(CC(=O)O)CCCCC1 [GABAPENTIN] | 7.2

System: Rattus norvegicus
Assay: Effect on spontaneous pain in Sprague-Dawley rat SNL model assessed as duration of paw withdrawal at 100 mg/kg, ip after 2.5 hrs
Format: functional
Settings: route intraperitoneal
In short: (§2)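 Rats underwent left L5 spinal nerve ligation (Kim and Chung) under i.p. pentobarbital (65 mg/kg). Spontaneous pain is recorded for 5 min after 10 min acclimatization, as cumulative duration the ipsilateral paw is lifted, excluding locomotor lifts. Dosing is 100 mg/kg i.p. in 30% v/v PEG 400/water, with testing at 0.5–2.5 h. Four rats, mean ± SEM versus predrug, one-way ANOVA with Bonferroni.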

Row | Structure (SMILES) | Activity [s]
4 | NC(=O)N1c2ccccc2C=Cc2ccccc21 [CARBAMAZEPINE] | 94.9
5 | NCC1(CC(=O)O)CCCCC1 [GABAPENTIN] | 10.1

System: Rattus norvegicus
Assay: Anti-dynamic allodynia effect in Sprague-Dawley rat SNL model assessed as latency to paw withdrawal 100 mg/kg, ip after 2.5 hrs
Format: functional
Settings: route intraperitoneal
In short: (§3)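 Left L5 spinal nerve ligation rats, tested preoperatively and 9 days postoperatively, then given 100 mg/kg i.p. (vehicle 30% v/v PEG 400 in water). After 10 min acclimatization, plantar surface of affected paw stroked mildly with a cotton-bud; paw lift response recorded. n = 4; retested 0.5-2.5 h post-dose.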

Row | Structure (SMILES) | Activity [s]
6 | NC(=O)N1c2ccccc2C=Cc2ccccc21 [CARBAMAZEPINE] | 1.65
7 | O=C(O)CCCNC(=O)N/N=C/c1ccccc1O | 11.32
8 | NCC1(CC(=O)O)CCCCC1 [GABAPENTIN] | 6.53

System: Mus musculus
Assay: Anticonvulsant activity in Swiss Albino mouse at 30 mg/kg, ip after 4 hrs by scSTY test
Format: functional, organism-based
Set-up: dose 30 mg/kg
Settings: not given
In short: (§4)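 Mice (Swiss, 20-25 g) given i.p. doses of 30, 100 and 300 mg/kg under ADD program protocols, three per group, examined at 0.5 and 4 h in MES, scPTZ, scSTY or scPIC seizure tests. Value is the minimum dose protecting half or more of the mice.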

Row | Structure (SMILES) | Activity
9 | O=C(O)CCCNC(=O)N/N=C/c1ccccc1O | Active

System: Rattus norvegicus
Assay: Anti-cold allodynia effect in Sprague-Dawley rat CCI model assessed as duration of paw withdrawal 100 mg/kg, ip after 2 hr
Format: functional
Settings: route intraperitoneal
In short: as §1

Row | Structure (SMILES) | Activity [s]
10 | NC(=O)N1c2ccccc2C=Cc2ccccc21 [CARBAMAZEPINE] | 27.8
11 | O=C(O)CCCNC(=O)N/N=C/c1ccccc1O | 13.7
12 | NCC1(CC(=O)O)CCCCC1 [GABAPENTIN] | 7.5

System: Mus musculus
Assay: Anticonvulsant activity in Swiss Albino mouse at 300 mg/kg, ip after 4 hrs by MES test
Format: functional, organism-based
Set-up: dose 300 mg/kg
Settings: not given
In short: as §4

Row | Structure (SMILES) | Activity
13 | O=C(O)CCCNC(=O)N/N=C/c1ccccc1O | inactive

System: Rattus norvegicus
Assay: Antihyperalgesic effects in Sprague-Dawley rat SNL model assessed as duration of paw withdrawal at 100 mg/kg, ip after 2 hrs, ip
Format: functional
Settings: route intraperitoneal
In short: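 L5 SNL rats (n = 4), dosed 100 mg/kg i.p. (vehicle 30% v/v PEG 400 in water). Pin-prick to midplantar ipsilateral left hindpaw; withdrawal duration, mean of three responses; ≥2 s defined abnormal. Mean ± SEM; one-way ANOVA with Bonferroni versus predrug.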

Row | Structure (SMILES) | Activity [s]
14 | NC(=O)N1c2ccccc2C=Cc2ccccc21 [CARBAMAZEPINE] | 5.5
15 | NCC1(CC(=O)O)CCCCC1 [GABAPENTIN] | 9.9

System: Rattus norvegicus
Assay: Anti-cold allodynia effect in Sprague-Dawley rat SNL model assessed as duration of paw withdrawal 100 mg/kg, ip after 2.5 hrs
Format: functional
Settings: route intraperitoneal
In short: (§5)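 Left L5 spinal nerve ligation under pentobarbital (65 mg/kg i.p.). Allodynic rats dosed i.p. 100 mg/kg, vehicle 30% v/v PEG 400 in water. Acetone (100-200 µL) misted onto midplantar affected paw after 10 min acclimatization; paw withdrawal duration, mean of three samples at least 3 min apart; n = 4 rats.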

Row | Structure (SMILES) | Activity [s]
16 | NC(=O)N1c2ccccc2C=Cc2ccccc21 [CARBAMAZEPINE] | 20.6
17 | O=C(O)CCCNC(=O)N/N=C/c1ccccc1O | 28.5
18 | NCC1(CC(=O)O)CCCCC1 [GABAPENTIN] | 6.9

System: Rattus norvegicus
Assay: Anti-cold allodynia effect in Sprague-Dawley rat CCI model assessed as duration of paw withdrawal 100 mg/kg, ip after 1.5 hr
Format: functional
Settings: route intraperitoneal
In short: as §1

Row | Structure (SMILES) | Activity [s]
19 | NC(=O)N1c2ccccc2C=Cc2ccccc21 [CARBAMAZEPINE] | 28.9
20 | O=C(O)CCCNC(=O)N/N=C/c1ccccc1O | 11.2
21 | NCC1(CC(=O)O)CCCCC1 [GABAPENTIN] | 9.3

System: Mus musculus
Assay: Anticonvulsant activity in Swiss Albino mouse at 30 mg/kg, ip after 0.5 hr by scPIC test
Format: functional, organism-based
Set-up: dose 30 mg/kg
Settings: not given
In short: as §4

Row | Structure (SMILES) | Activity
22 | O=C(O)CCCNC(=O)N/N=C/c1ccccc1O | Active

System: Mus musculus
Assay: Neurotoxicity in Swiss Albino mouse at 300 mg/kg, ip after 4 hrs by rotarod test
Format: functional, organism-based
Set-up: dose 300 mg/kg
Settings: not given
In short: (§6)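 Swiss mice (20-25 g) are trained on an accelerating rotorod (10 rpm, 3.2 cm rod), then injected i.p. at 30, 100 or 300 mg/kg, with three per group. Neurotoxicity means failure to keep equilibrium for at least 1 min in each of three trials, checked at 0.5 and 4 h. The value reported is the minimum dose affecting half or more of the mice.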

Row | Structure (SMILES) | Activity
23 | O=C(O)CCCNC(=O)N/N=C/c1ccccc1O | Active

System: Mus musculus
Assay: Analgesic activity in Swiss Albino mouse assessed as number of acetic acid-induced writhing per 30 min after 100 mg/kg, ip
Format: functional
Settings: route intraperitoneal
In short: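 Mice in groups of six dosed i.p. at 100 mg/kg, controls receiving 30% v/v PEG 400 in water. Writhing induced by i.p. 0.1 mL of 3% v/v acetic acid 1 h after drug. Writhes (abdominal stretch with at least one hind limb extended) counted over 30 min; % inhibition calculated. Mean ± SEM, Student's t test.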

Row | Structure (SMILES) | Activity
24 | O=C(O)CCCNC(=O)N/N=C/c1ccccc1O | 19

System: Mus musculus
Assay: Anticonvulsant activity in Swiss Albino mouse at 30 mg/kg, ip after 4 hrs by scPIC test
Format: functional, organism-based
Set-up: dose 30 mg/kg
Settings: not given
In short: as §4

Row | Structure (SMILES) | Activity
25 | O=C(O)CCCNC(=O)N/N=C/c1ccccc1O | Active

System: Rattus norvegicus
Assay: Effect on spontaneous pain in Sprague-Dawley rat SNL model assessed as duration of paw withdrawal at 100 mg/kg, ip after 1 hr
Format: functional
Settings: route intraperitoneal
In short: as §2

Row | Structure (SMILES) | Activity [s]
26 | NC(=O)N1c2ccccc2C=Cc2ccccc21 [CARBAMAZEPINE] | 7.9
27 | NCC1(CC(=O)O)CCCCC1 [GABAPENTIN] | 12.9

System: Rattus norvegicus
Assay: Anti-dynamic allodynia effect in Sprague-Dawley rat SNL model assessed as latency to paw withdrawal 100 mg/kg, ip after 2 hrs
Format: functional
Settings: route intraperitoneal
In short: as §3

Row | Structure (SMILES) | Activity [s]
28 | NC(=O)N1c2ccccc2C=Cc2ccccc21 [CARBAMAZEPINE] | 1.9
29 | O=C(O)CCCNC(=O)N/N=C/c1ccccc1O | 11.8
30 | NCC1(CC(=O)O)CCCCC1 [GABAPENTIN] | 6.6

System: Rattus norvegicus
Assay: Effect on spontaneous pain in Sprague-Dawley rat SNL model assessed as duration of paw withdrawal at 100 mg/kg, ip after 2 hrs
Format: functional
Settings: route intraperitoneal
In short: as §2

Row | Structure (SMILES) | Activity [s]
31 | NC(=O)N1c2ccccc2C=Cc2ccccc21 [CARBAMAZEPINE] | 85.4
32 | NCC1(CC(=O)O)CCCCC1 [GABAPENTIN] | 9.1

System: Mus musculus
Assay: Anticonvulsant activity in Swiss Albino mouse at 30 mg/kg, ip after 0.5 hr by scSTY test
Format: functional, organism-based
Set-up: dose 30 mg/kg
Settings: not given
In short: as §4

Row | Structure (SMILES) | Activity
33 | O=C(O)CCCNC(=O)N/N=C/c1ccccc1O | Active

System: Rattus norvegicus
Assay: Anti-cold allodynia effect in Sprague-Dawley rat SNL model assessed as duration of paw withdrawal 100 mg/kg, ip after 1 hrs
Format: functional
Settings: route intraperitoneal
In short: as §5

Row | Structure (SMILES) | Activity [s]
34 | NC(=O)N1c2ccccc2C=Cc2ccccc21 [CARBAMAZEPINE] | 11.8
35 | O=C(O)CCCNC(=O)N/N=C/c1ccccc1O | 27.3
36 | NCC1(CC(=O)O)CCCCC1 [GABAPENTIN] | 9

System: Rattus norvegicus
Assay: Effect on spontaneous pain in Sprague-Dawley rat SNL model assessed as duration of paw withdrawal at 100 mg/kg, ip after 1.5 hrs
Format: functional
Settings: route intraperitoneal
In short: as §2

Row | Structure (SMILES) | Activity [s]
37 | NC(=O)N1c2ccccc2C=Cc2ccccc21 [CARBAMAZEPINE] | 22.3
38 | NCC1(CC(=O)O)CCCCC1 [GABAPENTIN] | 10.2

System: Mus musculus
Assay: Anticonvulsant activity in Swiss Albino mouse at 300 mg/kg, ip after 0.5 hr by MES test
Format: functional, organism-based
Set-up: dose 300 mg/kg
Settings: not given
In short: as §4

Row | Structure (SMILES) | Activity
39 | O=C(O)CCCNC(=O)N/N=C/c1ccccc1O | inactive

System: Mus musculus
Assay: Neurotoxicity in Swiss Albino mouse at 300 mg/kg, ip after 0.5 hr by rotarod test
Format: functional, organism-based
Set-up: dose 300 mg/kg
Settings: not given
In short: as §6

Row | Structure (SMILES) | Activity
40 | O=C(O)CCCNC(=O)N/N=C/c1ccccc1O | inactive

System: Rattus norvegicus
Assay: Effect on spontaneous pain in Sprague-Dawley rat SNL model assessed as duration of paw withdrawal at 100 mg/kg, ip after 0.5 hr
Format: functional
Settings: route intraperitoneal
In short: as §2

Row | Structure (SMILES) | Activity [s]
41 | NC(=O)N1c2ccccc2C=Cc2ccccc21 [CARBAMAZEPINE] | 14.6
42 | NCC1(CC(=O)O)CCCCC1 [GABAPENTIN] | 29.7

System: Rattus norvegicus
Assay: Anti-cold allodynia effect in Sprague-Dawley rat SNL model assessed as duration of paw withdrawal 100 mg/kg, ip after 0.5 hr
Format: functional
Settings: route intraperitoneal
In short: as §5

Row | Structure (SMILES) | Activity [s]
43 | NC(=O)N1c2ccccc2C=Cc2ccccc21 [CARBAMAZEPINE] | 13.5
44 | O=C(O)CCCNC(=O)N/N=C/c1ccccc1O | 22.2
45 | NCC1(CC(=O)O)CCCCC1 [GABAPENTIN] | 16.7

System: Rattus norvegicus
Assay: Anti-cold allodynia effect in Sprague-Dawley rat CCI model assessed as duration of paw withdrawal 100 mg/kg, ip after 1 hr
Format: functional
Settings: route intraperitoneal
In short: as §1

Row | Structure (SMILES) | Activity [s]
46 | NC(=O)N1c2ccccc2C=Cc2ccccc21 [CARBAMAZEPINE] | 10.6
47 | O=C(O)CCCNC(=O)N/N=C/c1ccccc1O | 15.8
48 | NCC1(CC(=O)O)CCCCC1 [GABAPENTIN] | 10
